In ChEMBL document CHEMBL2401717, “Synthesis and bioactive evaluation of novel hybrids of metronidazole and berberine as new type of antimicrobial agents and their transportation behavior by human serum albumin” (Bioorg Med Chem, 2013):
Converted amounts (≈) assume the structure as drawn.

Legend:
[1] = Stability of the compound at pH 6.5 to 8.5 after 30 mins by UV spectrophotometry; format: physicochemical; settings: buffer, pH 6.5, 0.5 h
Outline: (§1)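 Stability followed by UV spectrometry across pH 6.5–8.5 and temperatures 30–80 °C.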

[2] = Stability of the compound at 30 to 80 degC after 30 mins by UV spectrophotometry; format: physicochemical; settings: 0.5 h; outline: as §1
[3] = Solubility of the compound in phosphate buffer at pH 7.5 after 20 hrs by UV spectrophotometry; format: physicochemical
Outline: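 Phosphate buffer pH 7.5 added to solid; suspension sonicated 10 min, then shaken at room temperature for 20 h and centrifuged. Supernatant concentration read by UV absorbance against a regression calibration curve (278 and 340 nm).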

[4] = Octanol-water partition coefficient, log P of the compound after 24 hrs by UV-Vis spectrophotometry; format: physicochemical
Candida = experiment: Antifungal activity against Candida mycoderma after 24 hrs by twofold broth dilution method; format: functional
Outline: (§2)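 MIC by NCCLS-recommended twofold broth microdilution, run in triplicate. Strains: B. subtilis ATCC6633, E. coli DH52, M. luteus ATCC4698, P. vulgaris ATCC6896, S. dysenteriae, S. aureus ATCC25923, MRSA N315, C. albicans ATCC76615, C. mycoderma. References were chloromycin, norfloxacin and berberine for bacteria, and fluconazole for fungi.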

Proteus vulgaris = experiment: Antibacterial activity against Proteus vulgaris after 24 hrs by twofold broth dilution method; format: functional; outline: as §2
Candida albicans = experiment: Antifungal activity against Candida albicans after 24 hrs by twofold broth dilution method; format: functional; outline: as §2
Pseudomonas aeruginosa = experiment: Antibacterial activity against Pseudomonas aeruginosa after 24 hrs by twofold broth dilution method; format: functional
Outline: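 Twofold broth dilution in 96-well microplates following NCCLS guidance; MIC read as the endpoint; tests run in triplicate.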

Shigella dysenteriae = experiment: Antibacterial activity against Shigella dysenteriae after 24 hrs by twofold broth dilution method; format: functional; outline: as §2
Escherichia coli = experiment: Antibacterial activity against Escherichia coli DH52 after 24 hrs by twofold broth dilution method; format: functional; settings: DH52, 24 h; outline: as §2
Micrococcus luteus = experiment: Antibacterial activity against Micrococcus luteus ATCC 4698 after 24 hrs by twofold broth dilution method; format: functional; settings: ATCC 4698, 24 h; outline: as §2
Bacillus subtilis = experiment: Antibacterial activity against Bacillus subtilis after 24 hrs by twofold broth dilution method; format: functional; outline: as §2
Staphylococcus aureus [5] = experiment: Antibacterial activity against Staphylococcus aureus ATCC 25923 after 24 hrs by twofold broth dilution method; format: functional; settings: ATCC 25923, 24 h; outline: as §2
Staphylococcus aureus [6] = experiment: Antibacterial activity against methicillin-resistant Staphylococcus aureus N315 after 24 hrs by twofold broth dilution method; format: functional; settings: N315, 24 h; outline: as §2

## COc1ccc2cc3[n+](cc2c1OCCN(CCn1cncc1[N+](=O)[O-])Cc1ccc(Cl)cc1)CCc1cc2c(cc1-3)OCO2.[Cl-]
[1]
  Stability: Stable
[2]
  Stability: Stable
[3]
  solubility at 20 h: 68.1 µg/mL
[4]
  logP at 24 h: 0.53
Candida
  MIC: 64 µg/mL
Proteus vulgaris
  MIC: 32 µg/mL
Candida albicans
  MIC: 32 µg/mL
Pseudomonas aeruginosa
  MIC: 16 µg/mL
Shigella dysenteriae
  MIC: 32 µg/mL
Escherichia coli
  MIC: 32 µg/mL
Micrococcus luteus
  MIC: 64 µg/mL
Bacillus subtilis
  MIC: 128 µg/mL
Staphylococcus aureus [5]
  MIC: 16 µg/mL
Staphylococcus aureus [6]
  MIC: 32 µg/mL

## Cc1ncc([N+](=O)[O-])n1CCN(CCBr)Cc1ccc(F)cc1F
Candida
  MIC: 128 µg/mL (≈ 317 µM)
Proteus vulgaris
  MIC: 128 µg/mL (≈ 317 µM)
Candida albicans
  MIC: 128 µg/mL (≈ 317 µM)
Pseudomonas aeruginosa
  MIC: 64 µg/mL (≈ 159 µM)
Shigella dysenteriae
  MIC: 32 µg/mL (≈ 79.4 µM)
Escherichia coli
  MIC: 32 µg/mL (≈ 79.4 µM)
Micrococcus luteus
  MIC: 128 µg/mL (≈ 317 µM)
Bacillus subtilis
  MIC: 256 µg/mL (≈ 635 µM)
Staphylococcus aureus [5]
  MIC: 64 µg/mL (≈ 159 µM)
Staphylococcus aureus [6]
  MIC: 16 µg/mL (≈ 39.7 µM)

## O=[N+]([O-])c1cn(CCN(CCBr)Cc2ccc(F)cc2F)cn1
Candida
  MIC: 8 µg/mL (≈ 20.6 µM)
Proteus vulgaris
  MIC: 32 µg/mL (≈ 82.2 µM)
Candida albicans
  MIC: 32 µg/mL (≈ 82.2 µM)
Pseudomonas aeruginosa
  MIC: 16 µg/mL (≈ 41.1 µM)
Shigella dysenteriae
  MIC: 16 µg/mL (≈ 41.1 µM)
Escherichia coli
  MIC: 32 µg/mL (≈ 82.2 µM)
Micrococcus luteus
  MIC: 16 µg/mL (≈ 41.1 µM)
Bacillus subtilis
  MIC: 64 µg/mL (≈ 164 µM)
Staphylococcus aureus [5]
  MIC: 32 µg/mL (≈ 82.2 µM)
Staphylococcus aureus [6]
  MIC: 64 µg/mL (≈ 164 µM)

## O=[N+]([O-])c1cn(CCN(CCBr)Cc2ccc(Cl)c(Cl)c2)cn1
Candida
  MIC: 64 µg/mL (≈ 152 µM)
Proteus vulgaris
  MIC: 64 µg/mL (≈ 152 µM)
Candida albicans
  MIC: 32 µg/mL (≈ 75.8 µM)
Pseudomonas aeruginosa
  MIC: 32 µg/mL (≈ 75.8 µM)
Shigella dysenteriae
  MIC: 16 µg/mL (≈ 37.9 µM)
Escherichia coli
  MIC: 32 µg/mL (≈ 75.8 µM)
Micrococcus luteus
  MIC: 64 µg/mL (≈ 152 µM)
Bacillus subtilis
  MIC: 32 µg/mL (≈ 75.8 µM)
Staphylococcus aureus [5]
  MIC: 32 µg/mL (≈ 75.8 µM)
Staphylococcus aureus [6]
  MIC: 64 µg/mL (≈ 152 µM)

## O=[N+]([O-])c1cn(CCN(CCBr)Cc2ccccc2Cl)cn1
Candida
  MIC: 128 µg/mL (≈ 330 µM)
Proteus vulgaris
  MIC: 64 µg/mL (≈ 165 µM)
Candida albicans
  MIC: 16 µg/mL (≈ 41.3 µM)
Pseudomonas aeruginosa
  MIC: 32 µg/mL (≈ 82.5 µM)
Shigella dysenteriae
  MIC: 32 µg/mL (≈ 82.5 µM)
Escherichia coli
  MIC: 32 µg/mL (≈ 82.5 µM)
Micrococcus luteus
  MIC: 64 µg/mL (≈ 165 µM)
Bacillus subtilis
  MIC: 32 µg/mL (≈ 82.5 µM)
Staphylococcus aureus [5]
  MIC: 16 µg/mL (≈ 41.3 µM)
Staphylococcus aureus [6]
  MIC: 64 µg/mL (≈ 165 µM)

## O=[N+]([O-])c1cn(CCN(CCBr)Cc2cccc(Cl)c2)cn1
Candida
  MIC: 128 µg/mL (≈ 330 µM)
Proteus vulgaris
  MIC: 512 µg/mL (≈ 1320 µM)
Candida albicans
  MIC: 128 µg/mL (≈ 330 µM)
Pseudomonas aeruginosa
  MIC: 64 µg/mL (≈ 165 µM)
Shigella dysenteriae
  MIC: 256 µg/mL (≈ 660 µM)
Escherichia coli
  MIC: 128 µg/mL (≈ 330 µM)
Micrococcus luteus
  MIC: 64 µg/mL (≈ 165 µM)
Bacillus subtilis
  MIC: 64 µg/mL (≈ 165 µM)
Staphylococcus aureus [5]
  MIC: 64 µg/mL (≈ 165 µM)
Staphylococcus aureus [6]
  MIC: 128 µg/mL (≈ 330 µM)

## O=[N+]([O-])c1cn(CCN(CCBr)Cc2ccc(Cl)cc2)cn1
Candida
  MIC: 128 µg/mL (≈ 330 µM)
Proteus vulgaris
  MIC: 128 µg/mL (≈ 330 µM)
Candida albicans
  MIC: 64 µg/mL (≈ 165 µM)
Pseudomonas aeruginosa
  MIC: 256 µg/mL (≈ 660 µM)
Shigella dysenteriae
  MIC: 128 µg/mL (≈ 330 µM)
Escherichia coli
  MIC: 128 µg/mL (≈ 330 µM)
Micrococcus luteus
  MIC: 128 µg/mL (≈ 330 µM)
Bacillus subtilis
  MIC: 64 µg/mL (≈ 165 µM)
Staphylococcus aureus [5]
  MIC: 64 µg/mL (≈ 165 µM)
Staphylococcus aureus [6]
  MIC: 128 µg/mL (≈ 330 µM)

## O=[N+]([O-])c1cncn1CCN(CCBr)Cc1ccc(F)cc1F
Candida
  MIC: 4 µg/mL (≈ 10.3 µM)
Proteus vulgaris
  MIC: 16 µg/mL (≈ 41.1 µM)
Candida albicans
  MIC: 16 µg/mL (≈ 41.1 µM)
Pseudomonas aeruginosa
  MIC: 8 µg/mL (≈ 20.6 µM)
Shigella dysenteriae
  MIC: 8 µg/mL (≈ 20.6 µM)
Escherichia coli
  MIC: 32 µg/mL (≈ 82.2 µM)
Micrococcus luteus
  MIC: 16 µg/mL (≈ 41.1 µM)
Bacillus subtilis
  MIC: 64 µg/mL (≈ 164 µM)
Staphylococcus aureus [5]
  MIC: 32 µg/mL (≈ 82.2 µM)
Staphylococcus aureus [6]
  MIC: 32 µg/mL (≈ 82.2 µM)

## COc1ccc2cc3[n+](cc2c1OC)CCc1cc2c(cc1-3)OCO2.[Cl-] [BERBERINE CHLORIDE]
Candida
  MIC: 128 µg/mL
Proteus vulgaris
  MIC: 128 µg/mL
Candida albicans
  MIC: > 512 µg/mL
Pseudomonas aeruginosa
  MIC: 256 µg/mL
Shigella dysenteriae
  MIC: 256 µg/mL
Escherichia coli
  MIC: > 512 µg/mL
Micrococcus luteus
  MIC: > 512 µg/mL
Bacillus subtilis
  MIC: > 512 µg/mL
Staphylococcus aureus [5]
  MIC: 512 µg/mL
Staphylococcus aureus [6]
  MIC: 128 µg/mL

## NC1CCN(c2c(F)cc3c(=O)c(C(=O)O)cn(C4CC4)c3c2Cl)C1 (stereo not given) [CLINAFLOXACIN]
Pseudomonas aeruginosa
  MIC: 16 µg/mL (≈ 43.7 µM)

## OC(Cn1cncn1)(Cn1cncn1)c1ccc(F)cc1F [FLUCONAZOLE]
Candida
  MIC: 4 µg/mL (≈ 13.1 µM)
Candida albicans
  MIC: 1 µg/mL (≈ 3.27 µM)

## CCn1cc(C(=O)O)c(=O)c2cc(F)c(N3CCNCC3)cc21 [NORFLOXACIN]
Proteus vulgaris
  MIC: 8 µg/mL (≈ 25.1 µM)
Pseudomonas aeruginosa
  MIC: 16 µg/mL (≈ 50.1 µM)
Shigella dysenteriae
  MIC: 4 µg/mL (≈ 12.5 µM)
Escherichia coli
  MIC: 16 µg/mL (≈ 50.1 µM)
Micrococcus luteus
  MIC: 2 µg/mL (≈ 6.26 µM)
Bacillus subtilis
  MIC: 1 µg/mL (≈ 3.13 µM)
Staphylococcus aureus [5]
  MIC: 0.5 µg/mL (≈ 1.57 µM)
Staphylococcus aureus [6]
  MIC: 8 µg/mL (≈ 25.1 µM)
